The species entered for data set [1] is Rattus norvegicus. Briefly: Effective concentration against rat aortic smooth muscle cell. The data set is classed as functional. In outline: (§1)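 Rat aortic smooth muscle cells cultured in DMEM with 10% fetal calf serum at 37 °C, seeded at (2-5) × 10⁴ cells/well and used confluent after 3-5 days. Cells preincubated 30 min at 37 °C in PBS with inhibitor, then stimulated with atrial natriuretic factor (0.1 µM) 10 min. Intracellular cGMP extracted with 65% ethanol. Triplicate wells, DMSO ≤0.1%. EC50 taken as concentration giving half-maximal cGMP increase.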

Data set [2] deals with cGMP-specific 3',5'-cyclic phosphodiesterase (Bos taurus, UniProt Q28156). Briefly: In vitro inhibitory activity against bovine phosphodiesterase 5.
The target in the next data set is Phosphodiesterase 3B (Bos taurus, UniProt E1BN64). In words: Inhibition of bovine aorta PDE3 (Phosphodiesterase 3).
The species named for data set [3] is Rattus norvegicus. In words: Increased intracellular cGMP concentration in rat aortic smooth cells (RSMC) using atrial natriuretic factor. The data set is classed as functional, cell-based. To be noted: Aorta. In outline: as §1
Data set [4] addresses cGMP-specific 3',5'-cyclic phosphodiesterase (Bos taurus) (UniProt Q28156). In words: Inhibition of bovine PDE5 (Phosphodiesterase 5). The note with it: concentration not given here.
Data set [5] is described as follows: Oral bioavailability in rat was determined. The format is ADME, organism-based. The note with it: in vivo.
Data set [6] deals with cGMP-dependent 3',5'-cyclic phosphodiesterase (Homo sapiens, UniProt O00408). Briefly: Inhibition of Human recombinant PDE2 (Phosphodiesterase 2).
A further data set deals with Phosphodiesterase 6. Briefly: Inhibition of bovine retina PDE6 (Phosphodiesterase 6). The data set is classed as protein assay, Bos taurus.
A short description of data set [7]: Half life in rat. To be noted: in vivo. The format is ADME, organism-based.
Data set [8] is described as follows: The total clearance time in plasma in rat was determined. The format is ADME, organism-based.
The target of the next data set is Phosphodiesterase 1 (Bos taurus, UniProt Q01061+P14100). In words: Inhibition of bovine aorta PDE1 (Phosphodiesterase 1). The data set is classed as protein assay.

We go through 32 compounds from ChEMBL document CHEMBL1145127 (J Med Chem, 2003).

Phosphodiesterase 3B, sequence (E1BN64 whole entry): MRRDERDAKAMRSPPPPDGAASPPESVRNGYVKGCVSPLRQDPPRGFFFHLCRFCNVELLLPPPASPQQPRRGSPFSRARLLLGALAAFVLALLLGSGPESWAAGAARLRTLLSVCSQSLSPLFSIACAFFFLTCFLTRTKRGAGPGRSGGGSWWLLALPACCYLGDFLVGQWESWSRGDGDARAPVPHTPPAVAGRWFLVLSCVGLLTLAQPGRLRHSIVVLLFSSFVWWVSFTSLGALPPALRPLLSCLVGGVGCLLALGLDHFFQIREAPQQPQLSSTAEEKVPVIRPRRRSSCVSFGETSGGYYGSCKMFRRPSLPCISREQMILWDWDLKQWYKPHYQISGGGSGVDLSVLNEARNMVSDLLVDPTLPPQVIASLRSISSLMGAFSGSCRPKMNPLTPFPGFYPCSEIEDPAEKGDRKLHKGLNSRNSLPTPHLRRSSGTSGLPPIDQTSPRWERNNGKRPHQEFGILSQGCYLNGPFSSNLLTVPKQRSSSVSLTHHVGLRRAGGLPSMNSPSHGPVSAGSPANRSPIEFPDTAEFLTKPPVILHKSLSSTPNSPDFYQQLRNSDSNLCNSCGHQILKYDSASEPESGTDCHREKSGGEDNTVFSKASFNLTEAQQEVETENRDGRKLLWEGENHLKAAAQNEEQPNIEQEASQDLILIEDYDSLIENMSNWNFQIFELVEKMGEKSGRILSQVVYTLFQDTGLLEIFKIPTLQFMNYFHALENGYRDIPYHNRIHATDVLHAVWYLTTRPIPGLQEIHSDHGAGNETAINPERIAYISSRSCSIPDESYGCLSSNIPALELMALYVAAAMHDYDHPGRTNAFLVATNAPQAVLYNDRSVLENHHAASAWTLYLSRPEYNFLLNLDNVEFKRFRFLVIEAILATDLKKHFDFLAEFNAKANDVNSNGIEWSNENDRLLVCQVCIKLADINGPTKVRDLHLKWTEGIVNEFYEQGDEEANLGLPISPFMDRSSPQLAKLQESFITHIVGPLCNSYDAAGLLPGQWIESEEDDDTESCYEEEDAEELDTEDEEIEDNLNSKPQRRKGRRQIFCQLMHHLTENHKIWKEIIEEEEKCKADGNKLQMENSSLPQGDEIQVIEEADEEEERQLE
cGMP-dependent 3',5'-cyclic phosphodiesterase, sequence (O00408 whole entry): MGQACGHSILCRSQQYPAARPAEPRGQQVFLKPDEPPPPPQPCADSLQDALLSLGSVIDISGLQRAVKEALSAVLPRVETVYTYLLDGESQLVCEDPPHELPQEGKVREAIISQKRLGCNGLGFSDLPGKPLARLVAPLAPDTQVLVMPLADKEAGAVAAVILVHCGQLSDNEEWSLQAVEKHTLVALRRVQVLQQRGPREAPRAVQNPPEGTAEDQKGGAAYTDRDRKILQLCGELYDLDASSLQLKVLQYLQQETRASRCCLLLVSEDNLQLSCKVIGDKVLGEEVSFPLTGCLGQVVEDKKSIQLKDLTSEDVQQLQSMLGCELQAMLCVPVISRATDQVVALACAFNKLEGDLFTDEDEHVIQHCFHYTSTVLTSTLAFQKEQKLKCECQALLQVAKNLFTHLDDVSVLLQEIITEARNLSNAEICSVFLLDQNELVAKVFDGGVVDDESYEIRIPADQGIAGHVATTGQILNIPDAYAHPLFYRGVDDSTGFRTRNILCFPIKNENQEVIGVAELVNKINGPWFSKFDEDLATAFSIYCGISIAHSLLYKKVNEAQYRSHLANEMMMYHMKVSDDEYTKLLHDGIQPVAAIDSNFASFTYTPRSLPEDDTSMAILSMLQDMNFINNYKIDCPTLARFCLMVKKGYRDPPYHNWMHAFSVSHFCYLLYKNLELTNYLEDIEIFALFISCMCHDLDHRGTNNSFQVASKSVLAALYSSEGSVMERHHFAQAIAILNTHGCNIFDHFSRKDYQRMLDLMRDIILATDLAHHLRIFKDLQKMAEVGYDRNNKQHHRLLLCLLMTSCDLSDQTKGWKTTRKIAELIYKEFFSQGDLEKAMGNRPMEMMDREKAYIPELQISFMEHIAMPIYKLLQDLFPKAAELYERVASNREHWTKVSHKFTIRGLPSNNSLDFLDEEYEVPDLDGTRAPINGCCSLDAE

By EC50 is commonly meant the concentration needed to bring the measured effect to its halfway point. For `CCCCN1C(=O)C2Cc3c([nH]c4ccccc34)C(c3ccc(OC)cc3)N2C1=O` (configuration not stated), in the data set listed under Rattus norvegicus [1] (Rattus norvegicus), the EC50 was 1000 nM.
A word on the IC50: it is the concentration that gives 50% inhibition. For `CCCCN1CC(=O)N2C(c3ccc(OC)cc3)c3[nH]c4ccccc4c3C[C@@H]2C1=O` (some centres not stated), in the data set filed under Rattus norvegicus [1] (Rattus norvegicus), the EC50 was > 10000 nM. Further, in data set [2], 70 nM corresponded to half-maximal inhibition (IC50).
The compound `CCCc1nn(C)c2c(=O)[nH]c(-c3cc(S(=O)(=O)N4CCN(C)CC4)ccc3OCC)nc12` came in with an IC50 on Phosphodiesterase 3B of 9200 nM.
`COc1ccc(C2c3[nH]c4ccccc4c3C[C@@H]3C(=O)N(Cc4ccccc4)C(=O)N23)cc1` (some centres not stated): the EC50 in the data set listed under Rattus norvegicus [1] (Rattus norvegicus) is > 10000 nM. The same compound returned an IC50 in data set [2] of 18 nM.
The matching figures for `COc1ccc([C@@H]2c3[nH]c4ccccc4c3C[C@@H]3C(=O)N(C)CC(=O)N23)cc1`: 200 nM and 41 nM.
For `CCCCN1CC(=O)N2[C@H](c3ccc4c(c3)OCO4)c3[nH]c4ccccc4c3C[C@@H]2C1=O` (stereo in doubt), in the data set listed under Rattus norvegicus [1], the EC50 stood at 600 nM. Also, the IC50 in [2] was 5 nM.
`CCCCN1CC(=O)N2[C@H](c3ccc4c(c3)OCO4)c3[nH]c4ccccc4c3C[C@@H]2C1=O` (stereo in doubt; 13) showed an EC50 in the data set listed under Rattus norvegicus [1] (Rattus norvegicus) of 1000 nM. Moreover, in data set [2], inhibition was half-maximal at 3 nM (IC50).
As to `CCCCN1CC(=O)N2C(c3ccccc3)c3[nH]c4ccccc4c3C[C@@H]2C1=O` (some centres not stated), the EC50 in the data set filed under Rattus norvegicus [1] (Rattus norvegicus) is > 10000 nM. In addition, the half-maximal inhibitory concentration (IC50) in data set [2] worked out at 91 nM.
`O=C1[C@H]2Cc3c([nH]c4ccccc34)[C@@H](c3ccc4c(c3)OCO4)N2C(=O)CN1Cc1ccccc1` registered an EC50 in the data set filed under Rattus norvegicus [1] (Rattus norvegicus) of 800 nM. The compound also gave an IC50 in data set [2] of 3 nM.
Regarding `CCCCN1CC(=O)N2C(c3ccc(Cl)cc3)c3[nH]c4ccccc4c3C[C@@H]2C1=O` (some centres not stated), in the data set filed under Rattus norvegicus [1] (Rattus norvegicus), the EC50 was > 10000 nM. Half-maximal inhibition in data set [2] (IC50) was put at 15 nM.
The matching figures for `CN1C[C@H]2Cc3c([nH]c4ccccc34)[C@@H](c3ccc4c(c3)OCO4)N2C1=O`: > 10000 nM and 60 nM.
Regarding `COc1ccc([C@H]2c3[nH]c4ccccc4c3C[C@@H]3C(=O)N(Cc4ccccc4)CN23)cc1`, in the data set listed under Rattus norvegicus [1] (Rattus norvegicus), the EC50 is > 10000 nM. This compound also registered an IC50 in [2] of 60 nM.
The matching figures for `Cc1ccc([C@@H]2c3[nH]c4ccccc4c3C[C@@H]3C(=O)N(CC4CC4)CC(=O)N23)cc1`: 600 nM and 23 nM.
In the case of `CCCCN1C(=O)[C@H]2Cc3c([nH]c4ccccc34)C(c3ccc(OC)cc3)N2C1=O` (some centres not stated), the EC50 in the data set filed under Rattus norvegicus [3] amounted to 700 nM.
As usually defined, the inhibition is the relative decrease from the control value, in per cent. A lower inhibition goes with a response near the control. `CCCCN1CC(=O)N2C(c3ccc(OC)c(OC)c3)c3[nH]c4ccccc4c3C[C@@H]2C1=O` (some centres not stated) had an inhibition in data set [4] of 62%.
The compound `O=C1NCC(=O)N2[C@H](c3ccc4c(c3)OCO4)c3[nH]c4ccccc4c3C[C@H]12` (stereo in doubt; 16) [NORTADALAFIL] registered an EC50 in the data set filed under Rattus norvegicus [1] (Rattus norvegicus) of 300 nM. This compound returned an IC50 in data set [2] of 11 nM.
Compound `O=C1[C@H]2Cc3c([nH]c4ccccc34)C(c3ccc4c(c3)OCO4)N2C(=O)N1Cc1ccccc1` (some centres not stated) registered an EC50 in the data set listed under Rattus norvegicus [1] (Rattus norvegicus) of 3000 nM. This compound yielded an IC50 in [2] of 6 nM.
Regarding `CN1CC(=O)N2[C@H](c3ccc4c(c3)OCO4)c3[nH]c4ccccc4c3C[C@@H]2C1=O` (stereo in doubt), in the data set filed under Rattus norvegicus [1], the EC50 was found to be 500 nM.
`COc1ccc(C2c3[nH]c4ccccc4c3C[C@@H]3C(=O)N(C)C(=O)N23)cc1` (some centres not stated) gave an EC50 in the data set filed under Rattus norvegicus [1] (Rattus norvegicus) of 1000 nM. In [2], this compound showed an IC50 of 10 nM.
The matching figures for `COc1ccc([C@@H]2c3[nH]c4ccccc4c3C[C@@H]3C(=O)N(C4CCCC4)CC(=O)N23)cc1`: 200 nM and 17 nM.
The compound `CC(C)N1CC(=O)N2[C@H](c3ccc4c(c3)OCO4)c3[nH]c4ccccc4c3C[C@@H]2C1=O` (stereo in doubt; 14) showed an EC50 in the data set filed under Rattus norvegicus [1] of 150 nM. This compound also gave an IC50 in [2] of 8 nM.
Compound `CCCCN1CC(=O)N2[C@H](c3ccc(OC)cc3)c3[nH]c4ccccc4c3C[C@@H]2C1=O` displayed an EC50 in the data set filed under Rattus norvegicus [1] (Rattus norvegicus) of 1500 nM. Besides, the midpoint of inhibition in data set [2], the IC50, lay at 5 nM.
For `CCCCN1C[C@H]2Cc3c([nH]c4ccccc34)[C@@H](c3ccc(OC)cc3)N2C1`, the IC50 in [2] was > 10000 nM.
Turning to `CCCCN1CC(=O)N2C(c3ccc(C)cc3)c3[nH]c4ccccc4c3C[C@@H]2C1=O` (some centres not stated), in the data set listed under Rattus norvegicus [1] (Rattus norvegicus), it took 350 nM to reach a half-maximal effect (EC50). In [2], this compound gave an IC50 of 26 nM.
In turn, `O=C1[C@H]2Cc3c([nH]c4ccccc34)[C@@H](c3ccc4c(c3)OCO4)N2C(=O)CN1C1CCCCC1` showed an EC50 in the data set filed under Rattus norvegicus [1] (Rattus norvegicus) of 300 nM. In data set [2], inhibition was half-maximal at 5 nM (IC50).
`CC(C)N1CC(=O)N2[C@H](c3ccc4c(c3)OCO4)c3[nH]c4ccccc4c3C[C@@H]2C1=O` (stereo in doubt) came in with an EC50 in the data set listed under Rattus norvegicus [1] of 500 nM. Further, the IC50 in data set [2] worked out at 6 nM.
As a reminder, the bioavailability is the share of a dose that reaches the circulation, judged against a reference dose that is usually intravenous. High values mean good availability, low ones poor availability. As usually defined, the half-life is how long it takes for the measured level to halve. Higher therefore signals slow loss. What is called clearance is a measure of how efficiently the substance is removed, as volume per time. Lower therefore signals inefficient removal. In the data set listed under Rattus norvegicus [1], `CN1CC(=O)N2[C@H](c3ccc4c(c3)OCO4)c3[nH]c4ccccc4c3C[C@@H]2C1=O` (stereo in doubt; 12a) returned an EC50 of 150 nM. Moreover, the bioavailability in [5] was determined as 63%. Moreover, the half-inhibitory concentration (IC50) in data set [6] was > 10000 nM; against Phosphodiesterase 3B it was > 10000 nM; against Phosphodiesterase 6, 5100 nM; against Phosphodiesterase 1, > 10000 nM. In data set [7], the half-life is 2.4 h. This compound also returned a clearance in [8] of 5.1 mL/min/kg.
In the data set listed under Rattus norvegicus [1] (Rattus norvegicus), `CCCCN1CC(=O)N2C(c3ccc4c(c3)OCO4)c3[nH]c4ccccc4c3C[C@@H]2C1=O` (single isomer, unassigned) displayed a half-maximal effective concentration (EC50) of 3500 nM. This compound also displayed an IC50 in data set [2] of 138 nM.
In the data set filed under Rattus norvegicus [1] (Rattus norvegicus), `COc1ccc([C@@H]2c3[nH]c4ccccc4c3C[C@@H]3C(=O)N(CC4CC4)CC(=O)N23)cc1` yielded an EC50 of 500 nM. The half-maximal inhibitory concentration (IC50) in data set [2] is 6 nM.
Compound `CCCCN1CC(=O)N2C(c3ccc(C#N)cc3)c3[nH]c4ccccc4c3C[C@@H]2C1=O` (some centres not stated) returned an IC50 in [2] of 758 nM.
Turning to `CCN1CC(=O)N2[C@H](c3ccc(OC)cc3)c3[nH]c4ccccc4c3C[C@@H]2C1=O`, in the data set listed under Rattus norvegicus [1] (Rattus norvegicus), the EC50 worked out at 500 nM.
Regarding `O=C1NCC(=O)N2[C@H](c3ccc4c(c3)OCO4)c3[nH]c4ccccc4c3C[C@H]12` (stereo in doubt) [NORTADALAFIL], in the data set listed under Rattus norvegicus [1], the EC50 amounted to 600 nM. In addition, in data set [2], the IC50 amounted to 12 nM.
